≈ marks a conversion by molar mass, not a printed value. Calls of active or inactive are those of the source. The calls are words filed in the database; no cut-off is given here.
Key:
Streptococcus pyogenes = assay: Antibacterial activity against Streptococcus pyogenes MGAS 9882 assessed as inhibition of bacterial growth incubated for 18 to 20 hrs by broth microdilution method; format: functional; details: time 18-20 hrs
Method in brief: (§1)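 Broth microdilution with a 0.5 McFarland inoculum diluted in tryptic soy broth to about 5 × 10^5 CFU/mL. Serial compound dilutions incubated aerobically at 37° C for 18–20 hours. MIC read visually as the lowest concentration with no growth.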

Staphylococcus aureus [1] = assay: Antibacterial activity against methicillin-sensitive Staphylococcus aureus NRS 107 assessed as inhibition of bacterial growth incubated for 18 to 20 hrs by broth microdilution method; format: functional; details: time 18-20 hrs
Method in brief: (§2)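 Broth microdilution per CLSI. Inoculum was set to 0.5 McFarland and diluted in CAMHB to about 5×10^5 CFU/mL. Serial dilutions of agent were incubated aerobically at 37 °C for 18–20 h. MIC was read visually as the lowest concentration with complete growth inhibition.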

Staphylococcus aureus [2] = assay: Downregulation of AdhE protein expression in Staphylococcus aureus assessed as log2 of fold change in protein level measured after 2 hrs by LC-MS/MS analysis relative to control; format: functional
Method in brief: (§3)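 S. aureus ATCC 25923 at OD600 0.6 was treated with compound or DMSO for 2 h at 37 °C, normalised to OD600 1.1, and washed in PBS. Cells were pressure-lysed in 100 mM ammonium bicarbonate, then acetone-precipitated, reduced with DTT, alkylated with iodoacetamide, and digested with trypsin/Lys-C. Peptides were desalted and run on LC-MS/MS. Label-free quantitation used proteins present in all 3 samples, filtered at p<0.05 against DMSO.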

Staphylococcus aureus [3] = assay: Upregulation of MecA protein expression in Staphylococcus aureus assessed as log2 of fold change in protein level measured after 2 hrs by LC-MS/MS analysis relative to control; format: functional
Method in brief: (§4)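 S. aureus ATCC 25923 at OD600 0.6 exposed to compound or DMSO control for 2 h at 37°C, normalized to OD600 1.1 and PBS-washed. Cells were pressure-cycling lysed in 100 mM ammonium bicarbonate, and 50 μg protein was acetone-precipitated, reduced and alkylated, then Trypsin/Lys-C digested and C18-desalted. About 1 μg peptides went to LC-MS/MS. Label-free quantitation kept proteins present in all 3 samples, filtered at p <0.05.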

Staphylococcus aureus [4] = assay: Upregulation of dihydroxyacetone kinase subunit L expression in Staphylococcus aureus measured after 2 hrs by LC-MS/MS analysis; format: functional; method in brief: as §4
Staphylococcus aureus [5] = assay: Downregulation of MtaB protein expression in Staphylococcus aureus assessed as log2 of fold change in protein level measured after 2 hrs by LC-MS/MS analysis relative to control; format: functional; method in brief: as §3
Staphylococcus aureus [6] = assay: Antibacterial activity against vancomycin-resistant Staphylococcus aureus 9 assessed as inhibition of bacterial growth incubated for 18 to 20 hrs by broth microdilution method; format: functional; details: time 18-20 hrs; method in brief: as §2
Staphylococcus aureus [7] = assay: Upregulation of siderophore biosynthesis protein SbnE expression in Staphylococcus aureus measured after 2 hrs by LC-MS/MS analysis; format: functional; method in brief: as §4
Staphylococcus aureus [8] = assay: Downregulation of LukS-PV protein expression in Staphylococcus aureus assessed as log2 of fold change in protein level measured after 2 hrs by LC-MS/MS analysis relative to control; format: functional; method in brief: as §3
Mus musculus [9] = assay: Acceleration of wound healing in methicillin-resistant Staphylococcus aureus USA300 infected in Balb/c mouse model assessed as reduction in pro-inflammatory cytokines level in skin wounds administered topically twice daily 2 days post infection and measured after 5 days post compound treatment; format: functional, organism-based; details: time 5.0 day
Method in brief: (§5)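 Mice had two 6-mm dorsal excisional wounds, each infected with 20 μL of 4.2×10^9 CFU/mL MRSA USA300 and covered with Tegaderm. Treatment began 2 days after infection (n=5 per group): 2% compound in petroleum jelly applied topically twice daily for 5 days. Right-wound homogenates in PBS were centrifuged, supernatants pooled per group, and protein normalised by BCA. Cytokines were measured by mouse cytokine array (pg/mL).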

Staphylococcus aureus [10] = assay: Upregulation of GpmA protein expression in Staphylococcus aureus assessed as log2 of fold change in protein level measured after 2 hrs by LC-MS/MS analysis relative to control; format: functional; method in brief: as §4
HaCaT = assay: Cytotoxicity against human HaCaT cells assessed as reduction in cell viability measured upto 64 ug/ml incubated for 2 hrs by MTS assay; format: toxicity, cell-based; details: dose < 64 µg/ml
Method in brief: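 Human keratinocytes exposed to compound at 16, 32, 64 and 128 μg/mL in sextuplicate for 2 hours at 37 °C with 5% CO2. DMSO served as the baseline control. MTS reagent added, then 3 h further incubation, and absorbance read at OD490.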

Staphylococcus aureus [11] = assay: Upregulation of glycine cleavage system protein H expression in Staphylococcus aureus measured after 2 hrs by LC-MS/MS analysis; format: functional; method in brief: as §4
Mus musculus [12] = assay: Acceleration of wound healing in methicillin-resistant Staphylococcus aureus USA300 infected Balb/c mouse model assessed as reduction in IL-1beta level in skin wounds administered topically twice daily 2 days post infection and measured after 5 days post compound treatment; format: functional, organism-based; details: time 5.0 day; method in brief: as §5
[13] = tested on: Staphylococcus epidermidis; assay: Antibacterial activity against Staphylococcus epidermidis NRS 101 assessed as inhibition of bacterial growth incubated for 18 to 20 hrs by broth microdilution method; format: functional; details: time 18-20 hrs
Method in brief: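 Broth microdilution per CLSI. Inoculum at 0.5 McFarland, diluted in cation-adjusted Mueller Hinton broth to about 5 × 10^5 CFU/mL. Serial compound dilutions incubated aerobically at 37° C for 18–20 hours. MIC taken as the lowest concentration completely inhibiting visible growth.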

Staphylococcus aureus [14] = assay: Downregulation of DapE protein expression in Staphylococcus aureus assessed as log2 of fold change in protein level measured after 2 hrs by LC-MS/MS analysis relative to control; format: functional; method in brief: as §3
[15] = In vivo antibacterial activity against methicillin-resistant Staphylococcus aureus USA300 infected in Balb/c mouse model assessed as reduction in bacterial infection in skin wounds administered topically twice daily 2 days post infection and measured after 5 days post compound treatment by CFU counting; design: scale not given: the % may be the effect or the level left; details: time 5 day
Staphylococcus aureus [16] = assay: Downregulation of PTS mannose transporter subunit IIABC protein expression in Staphylococcus aureus measured after 2 hrs by LC-MS/MS analysis; format: functional; method in brief: as §3
Staphylococcus aureus [17] = assay: Downregulation of LipA protein expression in Staphylococcus aureus assessed as log2 of fold change in protein level measured after 2 hrs by LC-MS/MS analysis relative to control; format: functional; method in brief: as §3
Listeria monocytogenes = assay: Antibacterial activity against Listeria monocytogenes ATCC 19111 assessed as inhibition of bacterial growth incubated for 18 to 20 hrs by broth microdilution method; format: functional; details: time 18-20 hrs; method in brief: as §1
Staphylococcus aureus [18] = assay: Antibacterial activity against methicillin-resistant Staphylococcus aureus NRS384 assessed as inhibition of bacterial growth incubated for 18 to 20 hrs by broth microdilution method; format: functional; details: time 18-20 hrs; method in brief: as §2
Staphylococcus aureus [19] = assay: Downregulation of uroporphyrinogen-III C-methyltransferase protein expression in Staphylococcus aureus measured after 2 hrs by LC-MS/MS analysis; format: functional; method in brief: as §4
Staphylococcus aureus [20] = assay: Downregulation of holo-ACP synthase protein expression in Staphylococcus aureus measured after 2 hrs by LC-MS/MS analysis; format: functional; method in brief: as §3
Staphylococcus aureus [21] = assay: Downregulation of CarB protein expression in Staphylococcus aureus assessed as log2 of fold change in protein level measured after 2 hrs by LC-MS/MS analysis relative to control; format: functional; method in brief: as §3
Staphylococcus aureus [22] = assay: Downregulation of membrane protein expression in Staphylococcus aureus measured after 2 hrs by LC-MS/MS analysis; format: functional; method in brief: as §4
Staphylococcus aureus [23] = assay: Downregulation of type VII secretion protein EsaB protein expression in Staphylococcus aureus measured after 2 hrs by LC-MS/MS analysis; format: functional; method in brief: as §4

CC1CC(C)CN(S(=O)(=O)c2ccc(C(=O)Nc3nnc(-c4ccc(C(F)(F)F)cc4)o3)cc2)C1 (stereo unspecified)
MIC (Streptococcus pyogenes): 0.06 µg/mL (≈ 0.118 µM)
MIC (Staphylococcus aureus [1]): 0.25 µg/mL (≈ 0.492 µM)
log2FC (Staphylococcus aureus [2]): -2.5
log2FC (Staphylococcus aureus [3]): 2
Activity (Staphylococcus aureus [4]): Active
log2FC (Staphylococcus aureus [5]): -2
MIC (Staphylococcus aureus [6]): 0.25 µg/mL (≈ 0.492 µM)
Activity (Staphylococcus aureus [7]): Active
log2FC (Staphylococcus aureus [8]): -3.7
Activity (Mus musculus [9]): Active
log2FC (Staphylococcus aureus [10]): 2.2
Activity (HaCaT): Non-Toxic
Activity (Staphylococcus aureus [11]): Active
Activity (Mus musculus [12]): Active
MIC [13]: 0.25 µg/mL (≈ 0.492 µM)
log2FC (Staphylococcus aureus [14]): -3.3
Activity [15]: 93.8%
Activity (Staphylococcus aureus [16]): Active
log2FC (Staphylococcus aureus [17]): -2
MIC (Listeria monocytogenes): 0.06 µg/mL (≈ 0.118 µM)
MIC (Staphylococcus aureus [18]): 0.25 µg/mL (≈ 0.492 µM)
Activity (Staphylococcus aureus [19]): Active
Activity (Staphylococcus aureus [20]): Active
log2FC (Staphylococcus aureus [21]): -2
Activity (Staphylococcus aureus [22]): Active
Activity (Staphylococcus aureus [23]): Active

— ChEMBL document CHEMBL5154895, “Mechanistic Studies and In Vivo Efficacy of an Oxadiazole-Containing Antibiotic” (J Med Chem, 2022)
